The values that follow come from ChEMBL document CHEMBL1142419, “Antimycobacterial activities of novel 2-(sub)-3-fluoro/nitro-5,12-dihydro-5-oxobenzothiazolo[3,2-a]quinoline-6-carboxylic acid” (Bioorg Med Chem, 2008).

Converted amounts (≈) assume the structure as drawn. A value given as a limit tells only on which side of the number the result lay.

Data set [1] concerns Mycobacterium tuberculosis. Put plainly: Antimycobacterial activity against Mycobacterium tuberculosis H37Rv by agar dilution method. The data set is classed as functional. A digest of the protocol: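 MIC by agar dilution on Middlebrook 7H11 agar supplemented with OADC, following an NCCLS-like procedure, run in duplicate. The MDR-TB clinical isolate was resistant to isoniazid, rifampicin, ethambutol and ofloxacin.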
(In general: In agar dilution the substance is mixed into plates at graded concentrations.)

Data set [2] deals with Mycolicibacterium smegmatis. Put plainly: Antimycobacterial activity against Mycobacterium smegmatis MC2 by agar dilution method. It counts as functional. A digest of the protocol: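 Agar dilution on Middlebrook 7H11 agar supplemented with OADC, following an NCCLS-like procedure; MIC determined in duplicate against M. smegmatis ATCC 14468 (MC²).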
Data set [3] can be described thus: Inhibition of Mycobacterium smegmatis DNA gyrase supercoiling activity. On the set-up: species or system Mycolicibacterium smegmatis.
The subject of the next data set is Vero. Kind of data set: Cytotoxicity against african green monkey Vero cells after 72 hrs by MTT assay. The data set is classed as cell-based. The settings on record: Chlorocebus sabaeus. The method in brief: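 Vero mammalian cells were exposed to compounds for 72 h, with testing at 62.5 µg/ml. Viability was read as cellular conversion of MTT to formazan (non-radioactive cell proliferation kit), and IC50 was reported.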

The subject of data set [4] is Mus musculus. Put plainly: Phototoxicity in Swiss albino mouse assessed as ear thickness at 140 mg/kg, po after 4 hrs of irradiation. It counts as organism-based. On the set-up: dose 140 mg/kg, route oral. Conditions: in vivo. The method in brief:
(§1)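 Female Swiss albino mice (about 2 months, 20–25 g), fasted at least 18 h, received a single oral gavage of 140 mg/kg. Groups: six per group; lomefloxacin HCl 140 mg/kg; vehicle 0.5% aqueous sodium carboxymethylcellulose at 10 ml/kg. Mice were UV-irradiated for 4 h (about 18 J/cm²). Both ears were scored for erythema, edema and ear thickness (left/right averaged) pre-dose, at end of irradiation, and at about 24, 48, 72 and 96 h. Ear thickness change from baseline was tested by Student's t-tests.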

The subject of data set [5] is Mus musculus. Put plainly: Phototoxicity in Swiss albino mouse assessed as ear thickness at 140 mg/kg, po after 24 hrs of irradiation. It counts as organism-based. The settings on record: in vivo. More on the design: dose 140 mg/kg, route oral. The method in brief: as §1
Data set [6] has as its system Mus musculus. Put plainly: Phototoxicity in Swiss albino mouse assessed as ear thickness at 140 mg/kg, po after 48 hrs of irradiation. It counts as organism-based. Conditions: in vivo. On the set-up: dose 140 mg/kg, route oral. A digest of the protocol: as §1
In data set [7] the test system is Mus musculus. Kind of data set: Phototoxicity in Swiss albino mouse assessed as ear thickness at 140 mg/kg, po after 72 hrs of irradiation. The data set is classed as organism-based. More on the design: dose 140 mg/kg, route oral. The settings on record: in vivo. The method in brief: as §1
The test system of data set [8] is Mus musculus. Kind of data set: Phototoxicity in Swiss albino mouse assessed as ear thickness at 140 mg/kg, po after 96 hrs of irradiation. On the set-up: dose 140 mg/kg, route oral. It counts as organism-based. The settings on record: in vivo. The method in brief: as §1
The test system of data set [9] is Mus musculus. Kind of data set: Phototoxicity in Swiss albino mouse assessed as erythema incidence at 140 mg/kg, po after 4 hrs of irradiation. The data set is classed as organism-based. On the set-up: dose 140 mg/kg, route oral. Conditions: in vivo. The method in brief: as §1
Data set [10] concerns Mus musculus. Kind of data set: Phototoxicity in Swiss albino mouse assessed as erythema incidence at 140 mg/kg, po after 24 hrs of irradiation. It counts as organism-based. On the set-up: dose 140 mg/kg, route oral. The settings on record: in vivo. A digest of the protocol: as §1
The subject of data set [11] is Mus musculus. Put plainly: (§2) Phototoxicity in Swiss albino mouse assessed as erythema incidence at 140 mg/kg, po after 48 hrs of irradiation. The data set is classed as organism-based. Conditions: in vivo. More on the design: dose 140 mg/kg, route oral. The method in brief:
as §1

Data set [12] deals with Mus musculus. The data set is described as §2. On the set-up: dose 140 mg/kg, route oral. Conditions: in vivo. It counts as organism-based. A digest of the protocol:
as §1
This is another data set of the same source.

Data set [13] concerns Mus musculus. Kind of data set: Phototoxicity in Swiss albino mouse assessed as erythema incidence at 140 mg/kg, po after 96 hrs of irradiation. The settings on record: in vivo. It counts as organism-based. On the set-up: dose 140 mg/kg, route oral. The method in brief: as §1

Take `O=C(O)c1c(=O)c2cc(F)c(N3CCC(n4c(=O)[nH]c5cc(Cl)ccc54)CC3)cc2n2c1sc1ccccc12`: the MIC (usually the lowest concentration found to suppress growth) in data set [1] is 2.77 µM (≈ 1.56 µg/mL); in data set [2], 44.4 µM (≈ 25 µg/mL).
For the compound `O=C(O)c1c(=O)c2cc(F)c(N3CCC(N4CCCCC4)CC3)cc2n2c1sc1ccccc12`, the IC50 (in general, the concentration that inhibits the measured activity by half) in data set [3] was more than 50 µg/mL; with Vero, 130 µM. Further, the MIC in data set [1] stood at 0.39 µM (≈ 0.187 µg/mL); in data set [2], 6.53 µM (≈ 3.13 µg/mL).
Turning to `O=C(O)c1c(=O)c2cc(F)c(N3CCC4(CC3)OCCO4)cc2n2c1sc1ccccc12`, the Activity in the data set on Mus musculus [4] is 0.3 mm; in the data set with Mus musculus [5], 0.31 mm; in the data set on Mus musculus [6], 0.3 mm; in the data set with Mus musculus [7], 0.28 mm; with Mus musculus [8] it was 0.3 mm; in the data set on Mus musculus [9], “Non-toxic”. The Activity entry with Mus musculus [10], in the data set with Mus musculus [11], in the data set on Mus musculus [12] and in the data set with Mus musculus [13] was “Non-toxic” in each case. The MIC in data set [1] came to 0.86 µM (≈ 0.391 µg/mL); in data set [2] it was 6.89 µM (≈ 3.13 µg/mL). Moreover, the IC50 with Vero is more than 138 µM.
As for `CC(C)(C)NC(=O)C1c2ccccc2CCN1c1cc2c(cc1F)c(=O)c(C(=O)O)c1sc3ccccc3n12` (stereo unspecified), the MIC in [1] is 2.87 µM (≈ 1.56 µg/mL); in data set [2], 46 µM (≈ 25 µg/mL). For the same compound, the IC50 in the data set with Vero stood at 115 µM.
Consider `O=C(O)c1c(=O)c2cc(F)c(N3CCN(C(=O)C4COc5ccccc5O4)CC3)cc2n2c1sc1ccccc12` (stereo unspecified), for which the IC50 was more than 50 µg/mL in [3] and 112 µM with Vero. For the same compound, the minimal inhibitory concentration (MIC) in data set [1] amounted to 1.39 µM (≈ 0.778 µg/mL); in data set [2], 2.79 µM (≈ 1.56 µg/mL).
Consider `CC(C)(C)OC(=O)NC1C2CN(c3cc4c(cc3F)c(=O)c(C(=O)O)c3sc5ccccc5n34)CC21` (stereo unspecified), for which the IC50 in data set [3] was 50 µg/mL (≈ 98.1 µM); in the data set with Vero, more than 113 µM. In addition, the values for the minimal inhibitory concentration (MIC) in [1] and in data set [2] were 0.37 µM (≈ 0.189 µg/mL) and 6.14 µM (≈ 3.13 µg/mL), respectively.
Consider `O=C(O)c1c(=O)c2cc([N+](=O)[O-])c(N3CCN(C(c4ccccc4)c4ccc(Cl)cc4)CC3)cc2n2c1sc1ccccc12` (stereo unspecified), for which the MIC in [1] came out at 5.01 µM (≈ 3.13 µg/mL); in [2] it was 40 µM (≈ 25 µg/mL). In the data set with Vero, this compound came in with an IC50 of 50 µM.
`O=C(O)c1c(=O)c2cc([N+](=O)[O-])c(N3CCC(n4c(=O)[nH]c5cc(Cl)ccc54)CC3)cc2n2c1sc1ccccc12`: the values for the minimum inhibitory concentration (MIC) in data set [1] and in data set [2] were 5.31 µM (≈ 3.13 µg/mL) and 84.8 µM (≈ 50 µg/mL), respectively.
As to `O=C(O)c1c(=O)c2cc([N+](=O)[O-])c(N3CCC4(CC3)OCCO4)cc2n2c1sc1ccccc12`, the MIC in [1] turned out to be 1.62 µM (≈ 0.78 µg/mL); in [2], 104 µM (≈ 50 µg/mL). The compound further showed an IC50 with Vero of 130 µM.
In the case of `CN1CCN(c2cc3c(cc2F)c(=O)c(C(=O)O)c2sc4ccccc4n23)CC1c1ccccc1` (stereo unspecified), the MIC turned out to be 12.8 µM (≈ 6.25 µg/mL) in data set [1] and 103 µM (≈ 50 µg/mL) in data set [2].
Turning to `CC(C)(C)OC(=O)NC1C2CN(c3cc4c(cc3[N+](=O)[O-])c(=O)c(C(=O)O)c3sc5ccccc5n34)CC21` (stereo unspecified), the MIC was found to be 2.91 µM (≈ 1.56 µg/mL) in data set [1] and 93.2 µM (≈ 50 µg/mL) in data set [2]. Also, half-maximal inhibition in the data set on Vero (IC50) required 58.2 µM.
Regarding `O=C(O)c1c(=O)c2cc(F)c(N3CCN(Cc4ccc5c(c4)OCO5)CC3)cc2n2c1sc1ccccc12`, the values for the minimal inhibitory concentration (MIC) in data set [1] and in data set [2] were 1.47 µM (≈ 0.781 µg/mL) and 5.89 µM (≈ 3.13 µg/mL), respectively. Moreover, in the data set on Vero, the IC50 is more than 118 µM.
In the case of `CC1CN(c2cc3c(cc2[N+](=O)[O-])c(=O)c(C(=O)O)c2sc4ccccc4n23)CC(C)O1` (stereo unspecified), the MIC in data set [1] worked out at 6.9 µM (≈ 3.13 µg/mL); in data set [2] it was 110 µM (≈ 50 µg/mL).
For `O=C(O)c1c(=O)c2cc(F)c(N3CCN(C(c4ccccc4)c4ccc(Cl)cc4)CC3)cc2n2c1sc1ccccc12` (stereo unspecified), the values for the MIC in [1] and in data set [2] were 2.61 µM (≈ 1.56 µg/mL) and 10.4 µM (≈ 6.25 µg/mL), respectively. The compound also returned an IC50 in the data set with Vero of 104 µM.
The like results for `O=C(O)c1c(=O)c2cc([N+](=O)[O-])c(N3CCN(Cc4ccc5c(c4)OCO5)CC3)cc2n2c1sc1ccccc12` were, in that order, 5.6 µM (≈ 3.13 µg/mL), 44.8 µM (≈ 25 µg/mL) and 112 µM.
For `CC(C)(C)NC(=O)C1c2ccccc2CCN1c1cc2c(cc1[N+](=O)[O-])c(=O)c(C(=O)O)c1sc3ccccc3n12` (stereo unspecified), the values for the MIC in [1] and in data set [2] were 2.73 µM (≈ 1.56 µg/mL) and 43.8 µM (≈ 25 µg/mL), respectively.
In the case of `O=C(O)c1c(=O)c2cc([N+](=O)[O-])c(N3CCC(O)(c4ccc(Cl)cc4)CC3)cc2n2c1sc1ccccc12`, the results for the MIC in data set [1] and in data set [2] were 2.84 µM (≈ 1.56 µg/mL) and 90.9 µM (≈ 50 µg/mL), respectively. Moreover, the IC50 with Vero is 114 µM.
With `O=C(O)c1c(=O)c2cc(F)c(N3CCSCC3)cc2n2c1sc1ccccc12`, the minimal inhibitory concentration (MIC) is 3.76 µM (≈ 1.56 µg/mL) in [1] and 7.55 µM (≈ 3.13 µg/mL) in [2].
